Experimental data from ChEMBL document CHEMBL4689842, “EUbOPEN Chemogenomics Library wave 1” (2021).
“And” between values parts separate entries of the source, which are not always exact repeats. Equal values may be shown once.

System: Fibroblast
Assay: Multiplex assay against human fibroblast
Type: toxicity, cell-based
Conditions: 10 µM, compound concentration 10 uM
Procedure, shortened: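 Live cells carried four stains from seeding: Hoechst33342, BioTracker Green Microtubule Cytoskeleton Dye, MitoTracker Red and Annexin V Alexa Fluor 680. They were imaged on a CQ1 microscope at 37°C and 5% CO2 after compound addition. Using CellPathfinder machine-learning gating, cells were split into Hoechst high-intensity objects or normal cells, normal cells into healthy, pyknosed or fragmented nuclei, and pyknosed cells into mitotic or apoptotic; tubulin, mitochondrial-mass and membrane-permeability phenotypes are per cents of healthy-nucleus cells.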

CCOCCn1cc(C(=O)Nc2ccc(-n3nc(-c4cccnc4)cc3C(F)(F)F)cn2)ccc1=O [BI 1935]
Population Apoptotic (%) (12 h, replicate 1): 85% and 52% and 61% | Population Fragmented Nuclei (%) (12 h, replicate 1): 25% and 26% and 24% | Population Healthy Nuclei (%) (12 h, replicate 1): 45% and 60% and 58% | Population Hoechst High Intensity Objects (%) (12 h, replicate 1): 20% and 11% and 13% | Population Membrane Permeable-Phenotype (%) (12 h, replicate 1): 9% and 15% and 6% | Population Normal (%) (12 h, replicate 1): 79% and 88% and 86% | Population Pyknosed Nuclei (%) (12 h, replicate 1): 29% and 13% and 17% | Population Apoptotic (%) (12 h, replicate 2): 100% and 42% and 47% | Population Membrane Permeable-Phenotype (%) (12 h, replicate 2): 23% and 14% and 8% | Population Normal (%) (12 h, replicate 2): 62% and 60% and 92% | Population Tubulin-Different-Phenotype (%) (12 h, replicate 2): 23% and 57% and 64% | Total Cell Count (12 h, replicate 2): 78 and 61 and 79 | Population Apoptotic (%) (24 h, replicate 1): 60% and 72% and 64% | Population Fragmented Nuclei (%) (24 h, replicate 1): 35% and 25% and 24% | Population Healthy Nuclei (%) (24 h, replicate 1): 50% and 61% and 62% | Population Hoechst High Intensity Objects (%) (24 h, replicate 1): 21% and 14% and 16% | Population Membrane Permeable-Phenotype (%) (24 h, replicate 1): 8% and 4% | Population Mitotic Cells (%) (24 h, replicate 1): 40% and 27% and 36% | Population Normal (%) (24 h, replicate 1): 78% and 85% and 83% | Population Pyknosed Nuclei (%) (24 h, replicate 1): 14% and 13% and 12% | Population Apoptotic (%) (24 h, replicate 2): 33% and 28% and 40% | Population Healthy Nuclei (%) (24 h, replicate 2): 44% and 25% and 66% | Population Mitotic Cells (%) (24 h, replicate 2): 66% and 71% and 60% | Population Normal (%) (24 h, replicate 2): 60% and 91% | Population Tubulin-Different-Phenotype (%) (24 h, replicate 2): 20% and 55% and 44% | Total Cell Count (24 h, replicate 2): 74 and 58 and 92 | Population Apoptotic (%) (48 h, replicate 1): 55% | Population Fragmented Nuclei (%) (48 h, replicate 1): 44% | Population Healthy Nuclei (%) (48 h, replicate 1): 42% | Population Hoechst High Intensity Objects (%) (48 h, replicate 1): 22% | Population Membrane Permeable-Phenotype (%) (48 h, replicate 1): 0% | Population Mitochondria Different-Phenotype (%) (48 h, replicate 1): 40% | Population Mitotic Cells (%) (48 h, replicate 1): 44% | Population Normal (%) (48 h, replicate 1): 77% | Population Pyknosed Nuclei (%) (48 h, replicate 1): 12% | Population Tubulin-Different-Phenotype (%) (48 h, replicate 1): 86% | Total Cell Count (48 h, replicate 1): 90 | Population Apoptotic (%) (48 h, replicate 2): 0% | Population Fragmented Nuclei (%) (48 h, replicate 2): 28% | Population Healthy Nuclei (%) (48 h, replicate 2): 71% | Population Hoechst High Intensity Objects (%) (48 h, replicate 2): 9% | Population Membrane Permeable-Phenotype (%) (48 h, replicate 2): 11% | Population Mitochondria Different-Phenotype (%) (48 h, replicate 2): 3% | Population Mitotic Cells (%) (48 h, replicate 2): 0% | Population Normal (%) (48 h, replicate 2): 90% | Population Pyknosed Nuclei (%) (48 h, replicate 2): 0% | Population Tubulin-Different-Phenotype (%) (48 h, replicate 2): 70% | Total Cell Count (48 h, replicate 2): 42
